Test results from ChEMBL document CHEMBL1140733, “Comprehensive study of sansalvamide A derivatives and their structure-activity relationships against drug-resistant colon cancer cell lines” (J Med Chem, 2008).
Square brackets hold non-standard residues; d marks the D form. Peptide text beside a SMILES is read from it. * marks the point of attachment. dNMeF = CN[C@H](Cc1ccccc1)C(=O)O; Cbz = O=C(OCc1ccccc1)*; Bn = c1ccc(C*)cc1

What was measured:
HCT-116 [1] = experiment: Cytotoxicity against multidrug-resistant human HCT116 cells at 1 uM by thymidine incorporation assay; assay type: functional
Procedure, shortened: (§1)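 HCT-116 cells were grown in IMDM and HCT-15 in RPMI 1640, each with L-glutamine, 10% FBS and penicillin-streptomycin, at 3000 cells/well. Compound was applied at 1 µM in 1% DMSO for 72 h total, with 3H-thymidine added for the final 16 h. Percent growth inhibition versus DMSO controls was scintillation-counted, averaging three wells in each of three assays.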

HCT-116 [2] = experiment: Cytotoxicity against multidrug-resistant human HCT116 cells by thymidine incorporation assay; assay type: functional, cell-based
Procedure, shortened: (§2)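 Cells (3000/well) were plated in IMDM (HCT-116), RPMI 1640 (HCT-15) or MEM (WS-1), each with L-glutamine, 10% FBS and 0.1% penicillin-streptomycin. Compounds in DMSO (1% in all wells) were added after about 6 h and left for 72 h, with 3H-thymidine pulsed for the last 16 h. Uptake was scintillation-counted against DMSO controls. IC50 came from four-concentration curves, three experiments in quadruplicate.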

[3] = Cytotoxicity against human WS1 cells by thymidine incorporation assay; assay type: cell-based; procedure, shortened: as §2
HCT-15 [4] = experiment: Cytotoxicity against multidrug-resistant human HCT15 cells by thymidine incorporation assay; assay type: functional, cell-based; procedure, shortened: as §2
HCT-15 [5] = experiment: Cytotoxicity against multidrug-resistant human HCT15 cells at 1 uM by thymidine incorporation assay; assay type: functional; procedure, shortened: as §1

| SMILES | inhibition at 1 µM (HCT-116 [1]) | IC50 (HCT-116 [2]) | IC50 [3] | IC50 (HCT-15 [4]) | inhibition at 1 µM (HCT-15 [5]) |
| --- | --- | --- | --- | --- | --- |
| CC(C)C[C@@H]1NC(=O)[C@H](Cc2ccccc2)NC(=O)[C@H](CC(C)C)NC(=O)[C@H](C(C)C)NC(=O)[C@H](CC(C)C)NC1=O (HELM PEPTIDE1{F.L.L.V.L}$PEPTIDE1,PEPTIDE1,1:R1-5:R2$$$V2.0) | 28% | 25 µM | 200 µM | 46 µM | 10% |
| CC(C)C[C@@H]1NC(=O)[C@H](Cc2ccccc2)NC(=O)[C@@H](CC(C)C)N(C)C(=O)[C@H](C(C)C)NC(=O)[C@H](CC(C)C)NC1=O (HELM PEPTIDE1{F.L.L.V.[CC(C)C[C@H](C(=O)[*:2])N(C)[*:1]]}$PEPTIDE1,PEPTIDE1,1:R1-5:R2$$$V2.0) | 25% | > 50 µM | – | > 50 µM | 33% |
| CC(C)C[C@@H]1NC(=O)[C@H](Cc2ccccc2)NC(=O)[C@@H](CC(C)C)NC(=O)[C@H](C(C)C)NC(=O)[C@H](CC(C)C)NC1=O (HELM PEPTIDE1{F.L.L.V.[dL]}$PEPTIDE1,PEPTIDE1,1:R1-5:R2$$$V2.0) | 18% | > 50 µM | – | > 50 µM | 10% |
| CC(C)C[C@@H]1NC(=O)[C@H](Cc2ccccc2)NC(=O)[C@H](CC(C)C)N(C)C(=O)[C@H](C(C)C)NC(=O)[C@H](CC(C)C)NC1=O (HELM PEPTIDE1{F.L.L.V.[meL]}$PEPTIDE1,PEPTIDE1,1:R1-5:R2$$$V2.0) | 20% | > 50 µM | – | > 50 µM | 3% |
| CC(C)C[C@@H]1NC(=O)[C@H](Cc2ccccc2)NC(=O)[C@H](CC(C)C)NC(=O)[C@@H](C(C)C)NC(=O)[C@H](CC(C)C)NC1=O (HELM PEPTIDE1{F.L.L.[dV].L}$PEPTIDE1,PEPTIDE1,1:R1-5:R2$$$V2.0) | 48% | 1.3 µM | 20 µM | 0.8 µM | 48% |
| CC(C)C[C@@H]1NC(=O)[C@H](C(C)C)NC(=O)[C@H](CC(C)C)NC(=O)[C@H](CC(C)C)N(C)C(=O)[C@H](Cc2ccccc2)NC1=O (HELM PEPTIDE1{F.[meL].L.V.L}$PEPTIDE1,PEPTIDE1,1:R1-5:R2$$$V2.0) | 59% | 0.8 µM | 200 µM | 4.5 µM | 35% |
| CC(C)C[C@@H]1NC(=O)[C@H](CC(C)C)NC(=O)[C@@H](Cc2ccccc2)NC(=O)[C@H](CC(C)C)NC(=O)[C@H](C(C)C)NC1=O (HELM PEPTIDE1{L.L.V.L.[dF]}$PEPTIDE1,PEPTIDE1,1:R1-5:R2$$$V2.0) | 30% | > 50 µM | – | > 50 µM | 26% |
| CC(C)C[C@@H]1NC(=O)[C@H](CC(C)C)NC(=O)[C@@H](Cc2c[nH]c3ccccc23)NC(=O)[C@H](CC(C)C)NC(=O)[C@H](C(C)C)NC1=O (HELM PEPTIDE1{L.L.V.L.[dW]}$PEPTIDE1,PEPTIDE1,1:R1-5:R2$$$V2.0) | 2% | – | – | – | 9% |
| CC(C)C[C@@H]1NC(=O)[C@H](CC(C)C)NC(=O)[C@@H](Cc2ccc(O)cc2)NC(=O)[C@H](CC(C)C)NC(=O)[C@H](C(C)C)NC1=O (HELM PEPTIDE1{L.L.V.L.[dY]}$PEPTIDE1,PEPTIDE1,1:R1-5:R2$$$V2.0) | 45% | 1.5 µM | 200 µM | 1 µM | 47% |
| CC(C)C[C@@H]1NC(=O)[C@H](CC(C)C)NC(=O)[C@@H](Cc2ccccc2)NC(=O)[C@@H](CC(C)C)NC(=O)[C@@H](C(C)C)NC1=O (HELM PEPTIDE1{L.L.[dV].[dL].[dF]}$PEPTIDE1,PEPTIDE1,1:R1-5:R2$$$V2.0) | 44% | – | – | – | 35% |
| CC(C)C[C@@H]1NC(=O)[C@@H](Cc2ccccc2)NC(=O)[C@H](C(C)C)NC(=O)[C@@H](CC(C)C)NC(=O)[C@@H](CC(C)C)NC1=O (HELM PEPTIDE1{L.[dL].[dL].V.[dF]}$PEPTIDE1,PEPTIDE1,1:R1-5:R2$$$V2.0) | 32% | – | – | – | 0% |
| CC[C@@H]1NC(=O)[C@H](CC(C)C)NC(=O)[C@H](CC(C)C)NC(=O)[C@H](Cc2ccccc2)NC(=O)[C@H](CC(C)C)NC1=O (HELM PEPTIDE1{[Abu].L.F.L.L}$PEPTIDE1,PEPTIDE1,1:R1-5:R2$$$V2.0) | 1% | – | – | – | 8% |
| CC[C@@H]1NC(=O)[C@H](CC(C)C)NC(=O)[C@H](CC(C)C)NC(=O)[C@H](Cc2ccccc2)NC(=O)[C@@H](CC(C)C)NC1=O (HELM PEPTIDE1{[Abu].[dL].F.L.L}$PEPTIDE1,PEPTIDE1,1:R1-5:R2$$$V2.0) | 13% | – | – | – | 8% |
| CC(C)C[C@@H]1NC(=O)[C@H](C(C)C)NC(=O)[C@H](CC(C)C)NC(=O)[C@@H](CC(C)C)N(C)C(=O)[C@H](Cc2ccccc2)NC1=O (HELM PEPTIDE1{[CC(C)C[C@H](C(=O)[*:2])N(C)[*:1]].L.V.L.F}$PEPTIDE1,PEPTIDE1,1:R1-5:R2$$$V2.0) | 42% | 2 µM | 200 µM | 1.2 µM | 48% |
| CC(C)[C@@H]1NC(=O)[C@H](CC2CCCCC2)NC(=O)[C@H](CO)NC(=O)[C@H](Cc2ccccc2)NC(=O)[C@@H](Cc2ccccc2)N(C)C1=O (HELM PEPTIDE1{[Cha].V.[CN([C@H](Cc1ccccc1)C(=O)[*:2])[*:1]].F.S}$PEPTIDE1,PEPTIDE1,1:R1-5:R2$$$V2.0) | 34% | – | – | – | 20% |
| CC(C)C[C@@H]1C(=O)N[C@H](CC(C)C)C(=O)N(C)[C@H](C(C)C)C(=O)N[C@H](CC(C)C)C(=O)N[C@H](Cc2ccccc2)C(=O)N1C (HELM PEPTIDE1{[dF].[CC(C)C[C@H](C(=O)[*:2])N(C)[*:1]].[dL].[CC(C)[C@H](C(=O)[*:2])N(C)[*:1]].[dL]}$PEPTIDE1,PEPTIDE1,1:R1-5:R2$$$V2.0) | 43% | – | – | – | 48% |
| CC(C)C[C@@H]1C(=O)N[C@H](CC(C)C)C(=O)N[C@H](C(C)C)C(=O)N[C@H](CC(C)C)C(=O)N[C@H](Cc2ccccc2)C(=O)N1C (HELM PEPTIDE1{[dF].[CC(C)C[C@H](C(=O)[*:2])N(C)[*:1]].[dL].[dV].[dL]}$PEPTIDE1,PEPTIDE1,1:R1-5:R2$$$V2.0) | 42% | – | – | – | 28% |
| CC(C)C[C@H]1NC(=O)[C@@H](Cc2ccccc2)NC(=O)[C@@H](CC(C)C)NC(=O)[C@@H](C(C)C)N(C)C(=O)[C@@H](CC(C)C)NC1=O (HELM PEPTIDE1{[dF].[dL].[dL].[CC(C)[C@H](C(=O)[*:2])N(C)[*:1]].[dL]}$PEPTIDE1,PEPTIDE1,1:R1-5:R2$$$V2.0) | 18% | – | – | – | 31% |
| CC(C)C[C@@H]1C(=O)N[C@H](Cc2ccccc2)C(=O)N[C@H](CC(C)C)C(=O)N[C@H](CC(C)C)C(=O)N[C@H](C(C)C)C(=O)N1C (HELM PEPTIDE1{[dF].[dL].[dL].[dV].[CC(C)C[C@H](C(=O)[*:2])N(C)[*:1]]}$PEPTIDE1,PEPTIDE1,1:R1-5:R2$$$V2.0) | 1% | – | – | – | 4% |
| CC(C)C[C@H]1NC(=O)[C@@H](Cc2ccccc2)NC(=O)[C@@H](CC(C)C)NC(=O)[C@@H](C(C)C)NC(=O)[C@@H](CC(C)C)NC1=O (HELM PEPTIDE1{[dF].[dL].[dL].[dV].[dL]}$PEPTIDE1,PEPTIDE1,1:R1-5:R2$$$V2.0) | 27% | – | – | – | 15% |
| CC(C)C[C@@H]1NC(=O)[C@H](CC(C)C)NC(=O)[C@H](Cc2ccccc2)N(C)C(=O)[C@H](CC(C)C)NC(=O)[C@H](C(C)C)NC1=O (HELM PEPTIDE1{[meF].L.L.V.L}$PEPTIDE1,PEPTIDE1,1:R1-5:R2$$$V2.0) | 2% | > 50 µM | – | > 50 µM | 18% |
| CC(C)C[C@@H]1NC(=O)[C@H](Cc2ccccc2)NC(=O)[C@H](CC(C)C)NC(=O)[C@H](C(C)C)NC(=O)[C@H](CCCCNC(=O)OCc2ccccc2)NC1=O (cyclo(FLK(Cbz)VL)) | 46% | – | – | – | 41% |
| CC(C)C[C@@H]1NC(=O)[C@H](Cc2ccccc2)NC(=O)[C@@H](Cc2ccccc2)N(C)C(=O)[C@H](C(C)C)NC(=O)[C@H](CCCCNC(=O)OCc2ccccc2)NC1=O (cyclo(FLK(Cbz)V[dNMeF])) | 38% | – | – | – | 14% |
| CC(C)C[C@@H]1NC(=O)[C@H](Cc2ccccc2)NC(=O)[C@H](CC(C)C)NC(=O)[C@@H](C(C)C)NC(=O)[C@H](CCCCNC(=O)OCc2ccccc2)NC1=O (cyclo(FLK(Cbz)[dV]L)) | 16% | – | – | – | 3% |
| CC(C)[C@@H]1NC(=O)[C@H](Cc2ccccc2)NC(=O)[C@@H](COCc2ccccc2)NC(=O)[C@H](C(C)C)NC(=O)[C@H](C(C)C)NC1=O (cyclo(FVVV[dS](Bn))) | 25% | – | – | – | 30% |
| CC(C)[C@@H]1NC(=O)[C@H](Cc2ccccc2)NC(=O)[C@H](C(C)C)NC(=O)[C@@H](COCc2ccccc2)NC(=O)[C@H](C(C)C)NC1=O (cyclo(FVV[dS](Bn)V)) | 17% | – | – | – | 14% |
| CC(C)C[C@@H]1NC(=O)[C@@H](Cc2ccccc2)NC(=O)[C@@H](CC(C)C)NC(=O)[C@@H](C(C)C)NC(=O)[C@H](CCCCNC(=O)OCc2ccccc2)NC1=O (cyclo(K(Cbz)[dV][dL][dF]L)) | 22% | – | – | – | 13% |
| Nc1ccn([C@@H]2O[C@H](CO)[C@@H](O)C2(F)F)c(=O)n1 [GEMCITABINE] | – | 14.3 µM | 200 µM | 11.8 µM | – |
